The target of data set [1] is Somatostatin receptor type 2 (Homo sapiens, UniProt P30874). Description: Binding affinity of human Somatostatin receptor type 2 (hsst2) by the displacement of [125I]- Tyr11 somatostatin-14 in CHO-K1 cells. The data set is classed as cell-based. The gist of the method: (§1)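 Membranes from CHO-K1 cells stably expressing each cloned human receptor, prepared in 50 mM Tris-HCl pH 7.8 with EGTA, MgCl2 and protease inhibitors. Membranes (0.2 or 0.4 mg/mL protein, receptor-dependent) incubated with 125I-Tyr11 somatostatin-14 for 45 min at room temperature. Nonspecific binding taken with […] somatostatin. Bound ligand separated by GF/C filtration and counted. Triplicate wells, at least two experiments. IC50 taken from inhibition curves, mean ± SEM.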
Sequence of Somatostatin receptor type 2 (P30874 whole entry): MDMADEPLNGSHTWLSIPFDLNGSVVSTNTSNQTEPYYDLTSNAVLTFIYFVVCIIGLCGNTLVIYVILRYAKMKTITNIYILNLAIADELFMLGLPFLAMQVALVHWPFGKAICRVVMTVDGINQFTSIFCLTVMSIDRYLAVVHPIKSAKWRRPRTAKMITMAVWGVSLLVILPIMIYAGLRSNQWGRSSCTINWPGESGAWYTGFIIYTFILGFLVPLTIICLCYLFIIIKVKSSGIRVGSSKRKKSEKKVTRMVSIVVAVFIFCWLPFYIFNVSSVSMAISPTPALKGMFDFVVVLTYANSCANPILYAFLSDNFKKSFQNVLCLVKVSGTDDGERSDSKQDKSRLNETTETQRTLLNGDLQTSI
For orientation: Loss of bound radioactivity is the signal in a displacement assay; it reports binding, not function.

For data set [2], the target named is Somatostatin receptor type 1 (Homo sapiens, UniProt P30872). The data set can be described thus: Binding affinity of human Somatostatin receptor type 1 (hsst1) by the displacement of [125I]- Tyr11 somatostatin-14 in CHO-K1 cells. The data set is classed as cell-based. The procedure, abridged:
as §1

Data set [3] deals with Somatostatin receptor type 5 (Homo sapiens, UniProt P35346). Description: Binding affinity of human Somatostatin receptor type 5 (hsst5) by the displacement of [125I]- Tyr11 somatostatin-14 in CHO-K1 cells. The data set is classed as cell-based. The gist of the method:
as §1

The target of data set [4] is Somatostatin receptor type 3 (Homo sapiens, UniProt P32745). Description: Binding affinity of human Somatostatin receptor type 3 (hsst3) by the displacement of [125I]- Tyr11 somatostatin-14 in CHO-K1 cells. The data set is classed as cell-based. The gist of the method: as §1
Sequence of Somatostatin receptor type 3 (P32745 whole entry): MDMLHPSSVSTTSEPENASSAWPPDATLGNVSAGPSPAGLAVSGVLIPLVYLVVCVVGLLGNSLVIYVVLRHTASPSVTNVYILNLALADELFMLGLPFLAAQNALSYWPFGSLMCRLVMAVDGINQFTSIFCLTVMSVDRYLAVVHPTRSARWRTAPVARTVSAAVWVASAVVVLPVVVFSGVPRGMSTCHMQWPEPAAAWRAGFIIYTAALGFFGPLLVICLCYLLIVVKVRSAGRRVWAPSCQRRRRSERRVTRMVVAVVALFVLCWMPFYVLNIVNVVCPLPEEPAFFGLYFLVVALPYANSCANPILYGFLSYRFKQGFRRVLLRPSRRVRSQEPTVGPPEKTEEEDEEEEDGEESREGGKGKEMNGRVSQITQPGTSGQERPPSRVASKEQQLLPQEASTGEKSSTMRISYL
For data set [5], the target named is Somatostatin receptor type 4 (Homo sapiens, UniProt P31391). Description: Binding affinity of human Somatostatin receptor type 4 (hsst4) by the displacement of [125I]- Tyr11 somatostatin-14 in CHO-K1 cells. The data set is classed as cell-based. The gist of the method:
as §1

Data set [6] can be described thus: Half life in renal homogenate. The data set is classed as ADME, tissue-based. The gist of the method:
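Peptides at 0.4 mg/mL final were incubated in rat renal homogenate at 37 °C for up to 4 h. Samples were taken at several time points. The fraction of intact peptide was measured by HPLC from the loss of major-peak area.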

pIC50: −log10 of the molar value. *1 amine or outer side, *2 acyl side, *3 side chain or, on linkers, in order; H or OH if unused. Where a SMILES comes first, the peptide text is derived from it. Bridges are numbered along the chain shown (N, C = ends). [ ]: non-standard residue; d: D form. N(2-mercaptoethyl)Gly = O=C(CN(CCS[*:3])[*:1])[*:2] Where only a bound is given, the exact number is not on record here.

Usually pIC50 stands for the IC50 on a negative log10 scale, so that one unit is a factor of ten. Read a low pIC50 as a large IC50. A word on the half-life: it is the time in which the quantity being followed falls by half. A low value points to rapid decline.

Sequence of Somatostatin receptor type 1 (P30872 whole entry): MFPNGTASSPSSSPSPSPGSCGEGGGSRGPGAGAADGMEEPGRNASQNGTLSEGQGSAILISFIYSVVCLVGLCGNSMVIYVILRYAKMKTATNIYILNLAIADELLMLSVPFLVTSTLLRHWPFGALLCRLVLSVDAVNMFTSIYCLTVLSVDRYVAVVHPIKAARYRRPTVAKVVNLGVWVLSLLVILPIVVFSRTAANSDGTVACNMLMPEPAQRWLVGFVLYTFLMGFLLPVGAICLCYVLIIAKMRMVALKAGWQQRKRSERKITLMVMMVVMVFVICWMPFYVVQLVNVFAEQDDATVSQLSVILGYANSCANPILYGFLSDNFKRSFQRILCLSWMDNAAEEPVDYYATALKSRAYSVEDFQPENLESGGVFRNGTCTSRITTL
Sequence of Somatostatin receptor type 4 (P31391 whole entry): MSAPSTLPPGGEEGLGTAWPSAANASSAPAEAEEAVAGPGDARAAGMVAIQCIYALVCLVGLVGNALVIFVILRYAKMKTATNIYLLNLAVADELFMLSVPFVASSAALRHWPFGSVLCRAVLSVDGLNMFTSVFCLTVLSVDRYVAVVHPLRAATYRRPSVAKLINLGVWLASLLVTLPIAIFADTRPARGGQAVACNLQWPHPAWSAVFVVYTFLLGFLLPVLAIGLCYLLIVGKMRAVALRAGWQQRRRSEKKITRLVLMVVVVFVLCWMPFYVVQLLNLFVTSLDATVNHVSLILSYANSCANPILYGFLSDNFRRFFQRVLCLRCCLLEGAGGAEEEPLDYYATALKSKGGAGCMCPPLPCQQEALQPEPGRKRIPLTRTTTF
Sequence of Somatostatin receptor type 5 (P35346 whole entry): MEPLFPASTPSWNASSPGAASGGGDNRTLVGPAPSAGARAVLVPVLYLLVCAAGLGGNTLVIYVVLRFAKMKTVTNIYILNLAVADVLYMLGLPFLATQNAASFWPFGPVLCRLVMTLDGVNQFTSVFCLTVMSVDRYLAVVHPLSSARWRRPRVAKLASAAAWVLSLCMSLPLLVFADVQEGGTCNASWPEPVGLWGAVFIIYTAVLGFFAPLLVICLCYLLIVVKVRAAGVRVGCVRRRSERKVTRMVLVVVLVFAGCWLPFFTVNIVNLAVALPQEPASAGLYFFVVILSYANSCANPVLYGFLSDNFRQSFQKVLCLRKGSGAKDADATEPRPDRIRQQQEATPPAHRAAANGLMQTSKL

In the case of `C[C@@H](O)[C@@H]1NC(=O)[C@@H](CCCCN)NC(=O)[C@@H](Cc2c[nH]c3ccccc23)NC(=O)[C@@H](Cc2c[nH]c3ccccc23)NC(=O)[C@H](Cc2ccccc2)NC(=O)C(NC(=O)[C@@H](N)Cc2ccccc2)CSSCCN(CC(N)=O)C(=O)[C@@H](Cc2ccccc2)NC1=O` (stereo not given in full), the pIC50 is 7.89 in data set [1] (cho-k1); below 6.00 in data set [2] (cho-k1); 8.35 in data set [3] (cho-k1); below 7.00 in data set [4] (cho-k1); 7.44 in data set [5] (cho-k1).

On to `C[C@@H](O)[C@@H]1NC(=O)[C@H](CCCCN)NC(=O)[C@@H](Cc2c[nH]c3ccccc23)NC(=O)[C@H](Cc2c[nH]c3ccccc23)NC(=O)[C@H](Cc2ccccc2)NC(=O)CNCCSSCCN(CC(N)=O)C(=O)[C@H](Cc2ccccc2)NC1=O`, for which the negative logarithm of the IC50 (pIC50) in data set [1] was 8.39; in data set [2], below 6.00; in data set [3], 8.11; in data set [4], below 7.00; in data set [5], 7.31.

Turning to `C[C@@H](O)[C@@H]1NC(=O)[C@H](CCCCN)NC(=O)[C@@H](Cc2c[nH]c3ccccc23)NC(=O)[C@H](Cc2c[nH]c3ccccc23)NC(=O)[C@H](Cc2ccccc2)NC(=O)CCSSCCN(CC(N)=O)C(=O)[C@H](Cc2ccccc2)NC1=O`, the negative-log IC50 (pIC50) is 8.89 in data set [1]; below 6.00 in data set [2]; 8.55 in data set [3]; below 7.00 in data set [4]; below 7.00 in data set [5].

On to `C[C@@H](O)[C@@H]1NC(=O)[C@H](CCCCN)NC(=O)[C@@H](Cc2c[nH]c3ccccc23)NC(=O)[C@H](Cc2c[nH]c3ccccc23)NC(=O)[C@H](Cc2ccccc2)NC(=O)CCCNC(=O)CCCN(CC(N)=O)C(=O)[C@H](Cc2ccccc2)NC1=O`, for which the negative logarithm of the IC50 (pIC50) in data set [1] is 8.52; in data set [2], below 6.00; in data set [3], 9.00; in data set [4] it was below 7.00; in data set [5], 8.15.

Take `C[C@@H](O)[C@@H]1NC(=O)[C@@H](CCCCN)NC(=O)[C@@H](Cc2c[nH]c3ccccc23)NC(=O)[C@@H](Cc2c[nH]c3ccccc23)NC(=O)[C@H](Cc2ccccc2)NC(=O)CN(C(=O)[C@@H](N)Cc2ccccc2)CCSSCCN(CC(N)=O)C(=O)[C@@H](Cc2ccccc2)NC1=O`: the pIC50 was 8.60 in data set [1] (cho-k1); below 6.00 in data set [2] (cho-k1); 7.74 in data set [3] (cho-k1); below 7.00 in data set [4] (cho-k1); below 7.00 in data set [5] (cho-k1).

`C[C@@H](O)[C@@H]1NC(=O)[C@H](CCCCN)NC(=O)[C@@H](Cc2c[nH]c3ccccc23)NC(=O)[C@H](Cc2c[nH]c3ccccc23)NC(=O)[C@H](Cc2ccccc2)NC(=O)[C@@H](N)CSSCCN(CC(N)=O)C(=O)[C@H](Cc2ccccc2)NC1=O` (H-CFW[dW]KTF[N(2-mercaptoethyl)Gly]-NH2; disulfide 1-8) showed a half-life in data set [6] of 3 h. Further, the negative-log IC50 (pIC50) in data set [1] is 8.28; in data set [2], below 6.00; in data set [3], 8.92; in data set [4], 7.39; in data set [5] it was 7.39.

For `C[C@@H](O)[C@@H]1NC(=O)[C@H](CCCCN)NC(=O)[C@@H](Cc2c[nH]c3ccccc23)NC(=O)[C@H](Cc2c[nH]c3ccccc23)NC(=O)[C@H](Cc2ccccc2)NC(=O)CSSCCN(CC(N)=O)C(=O)[C@H](Cc2ccccc2)NC1=O`, the pIC50 in data set [1] was 7.54; in data set [2] it was below 6.00; in data set [4], 7.81; in data set [5], below 7.00.

Source of the values: ChEMBL document CHEMBL1135917, “Human somatostatin receptor specificity of backbone-cyclic analogues containing novel sulfur building units” (J Med Chem, 2002).
